The values below come from ChEMBL document CHEMBL2203264, “Optimization of imidazo[4,5-b]pyridine-based kinase inhibitors: identification of a dual FLT3/Aurora kinase inhibitor as an orally bioavailable preclinical development candidate for the treatment of acute myeloid leukemia” (J Med Chem, 2012).

A short description of data set [1]: Binding affinity to FLT3 ITD mutant.
For the next data set, the target named is hERG (KCNH2) (Homo sapiens, UniProt Q12809). The data set can be described thus: Inhibition of human ERG at 10 uM by cell-based electrophysiology assay.
hERG (KCNH2), sequence (Q12809 whole entry): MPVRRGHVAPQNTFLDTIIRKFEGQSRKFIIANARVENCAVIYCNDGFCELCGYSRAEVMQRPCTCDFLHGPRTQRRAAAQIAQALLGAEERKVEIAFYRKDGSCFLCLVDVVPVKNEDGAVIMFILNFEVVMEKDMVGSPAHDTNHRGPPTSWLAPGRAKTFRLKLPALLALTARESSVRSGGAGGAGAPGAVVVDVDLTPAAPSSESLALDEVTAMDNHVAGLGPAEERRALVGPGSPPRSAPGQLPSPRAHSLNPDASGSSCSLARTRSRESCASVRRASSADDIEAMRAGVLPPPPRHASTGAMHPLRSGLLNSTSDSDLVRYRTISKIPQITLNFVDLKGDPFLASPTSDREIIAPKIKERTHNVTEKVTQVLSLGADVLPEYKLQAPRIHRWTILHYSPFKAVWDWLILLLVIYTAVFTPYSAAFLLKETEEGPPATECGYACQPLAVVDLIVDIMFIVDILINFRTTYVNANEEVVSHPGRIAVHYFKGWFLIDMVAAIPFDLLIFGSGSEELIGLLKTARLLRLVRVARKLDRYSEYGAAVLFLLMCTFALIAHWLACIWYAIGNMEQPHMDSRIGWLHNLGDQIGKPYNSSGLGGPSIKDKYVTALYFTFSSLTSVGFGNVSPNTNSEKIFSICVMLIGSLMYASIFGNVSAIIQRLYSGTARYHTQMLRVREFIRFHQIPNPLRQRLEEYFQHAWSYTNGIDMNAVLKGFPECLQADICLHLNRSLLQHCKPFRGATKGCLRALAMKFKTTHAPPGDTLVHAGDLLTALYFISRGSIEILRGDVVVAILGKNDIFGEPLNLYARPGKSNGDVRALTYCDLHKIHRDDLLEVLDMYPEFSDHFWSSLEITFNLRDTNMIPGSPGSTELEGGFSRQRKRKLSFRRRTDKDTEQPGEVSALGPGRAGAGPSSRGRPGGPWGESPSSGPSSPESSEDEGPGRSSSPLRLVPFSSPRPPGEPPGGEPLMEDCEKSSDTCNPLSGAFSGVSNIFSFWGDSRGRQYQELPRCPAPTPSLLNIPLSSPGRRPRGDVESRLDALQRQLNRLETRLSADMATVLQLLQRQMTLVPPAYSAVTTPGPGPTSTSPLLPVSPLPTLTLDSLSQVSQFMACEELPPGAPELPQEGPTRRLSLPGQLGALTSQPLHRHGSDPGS
Data set [2] is described as follows: Metabolic stability in human liver microsomes assessed as parent compound metabolism after 30 mins by LC-MS analysis. Conditions: read-out: Drug metabolism. The class given is ADME, Microsome. The gist of the method:
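Test compound at 10 μM with pooled mixed-gender human liver microsomes (1 mg/mL protein), NADPH 1 mM, UDPGA 2.5 mM and MgCl2 3 mM in 10 mM PBS at 37 °C for 0 and 30 min. Controls omit NADPH/UDPGA. Compound remaining measured by LC–MS; reported as percent of parent metabolized at 30 min.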

A short description of data set [3]: Metabolic stability in mouse liver microsomes assessed as parent compound metabolism after 30 mins by LC-MS analysis. The class given is ADME, Microsome. Conditions: read-out: Drug metabolism. The gist of the method: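 Male CD1 mouse liver microsomes (1 mg/mL protein) incubated with 10 μM compound plus NADPH 1 mM, UDPGA 2.5 mM and MgCl2 3 mM in 10 mM PBS at 37 °C for 0 and 30 min. NADPH/UDPGA-free controls included. LC–MS quantitation of remaining compound; reported as percent parent metabolized after 30 min.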

The target of data set [4] is T1, Receptor-type tyrosine-protein kinase FLT3 (Homo sapiens, UniProt P36888).
T1 sequence (P36888 whole entry): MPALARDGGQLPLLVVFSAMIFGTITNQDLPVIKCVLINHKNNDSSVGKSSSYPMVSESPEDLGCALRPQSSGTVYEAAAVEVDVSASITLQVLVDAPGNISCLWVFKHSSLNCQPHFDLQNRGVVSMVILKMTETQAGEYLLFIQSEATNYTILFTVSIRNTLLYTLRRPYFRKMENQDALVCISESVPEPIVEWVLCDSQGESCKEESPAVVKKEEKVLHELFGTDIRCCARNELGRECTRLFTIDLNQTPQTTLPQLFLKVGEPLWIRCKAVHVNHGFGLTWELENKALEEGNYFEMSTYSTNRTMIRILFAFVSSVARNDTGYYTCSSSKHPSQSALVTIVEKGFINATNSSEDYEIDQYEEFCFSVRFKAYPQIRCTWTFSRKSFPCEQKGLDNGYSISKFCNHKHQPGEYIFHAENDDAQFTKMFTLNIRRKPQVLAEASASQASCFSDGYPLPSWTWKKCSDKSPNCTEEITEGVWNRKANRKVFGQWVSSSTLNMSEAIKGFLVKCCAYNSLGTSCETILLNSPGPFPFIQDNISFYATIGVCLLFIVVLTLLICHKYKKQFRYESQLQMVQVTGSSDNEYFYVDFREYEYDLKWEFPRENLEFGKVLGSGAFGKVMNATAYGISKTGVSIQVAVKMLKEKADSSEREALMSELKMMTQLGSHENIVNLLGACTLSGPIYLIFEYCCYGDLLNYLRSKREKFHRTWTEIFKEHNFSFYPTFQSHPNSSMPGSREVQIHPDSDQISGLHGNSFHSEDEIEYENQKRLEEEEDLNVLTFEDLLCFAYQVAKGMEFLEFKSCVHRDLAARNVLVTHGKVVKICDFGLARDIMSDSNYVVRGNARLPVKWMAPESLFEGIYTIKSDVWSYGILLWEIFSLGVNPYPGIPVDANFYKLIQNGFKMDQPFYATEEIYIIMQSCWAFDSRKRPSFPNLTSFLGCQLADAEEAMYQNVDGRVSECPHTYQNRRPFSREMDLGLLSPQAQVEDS

A further data set relates to SW-620. Briefly: cells. As to conditions: Homo sapiens, SW-620, 72 h.
For a further data set, the target named is T2, Aurora kinase A (Homo sapiens, UniProt O14965).
T2 sequence (O14965 whole entry): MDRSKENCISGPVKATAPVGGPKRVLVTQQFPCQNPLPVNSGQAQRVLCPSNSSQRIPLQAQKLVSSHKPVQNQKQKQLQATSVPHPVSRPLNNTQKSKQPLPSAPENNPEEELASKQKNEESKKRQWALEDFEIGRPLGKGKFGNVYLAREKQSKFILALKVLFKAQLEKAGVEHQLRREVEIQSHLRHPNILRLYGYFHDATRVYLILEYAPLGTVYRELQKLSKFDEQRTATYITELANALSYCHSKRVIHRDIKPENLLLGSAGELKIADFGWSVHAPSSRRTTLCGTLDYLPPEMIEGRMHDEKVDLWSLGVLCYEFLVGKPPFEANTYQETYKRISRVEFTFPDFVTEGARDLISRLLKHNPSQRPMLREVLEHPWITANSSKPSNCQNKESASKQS
The data set can be described thus: Inhibition of GST-tagged human Aurora A kinase expressed in baculovirus system.

The target in data set [5] is Voltage-gated inwardly rectifying potassium channel KCNH2 (Homo sapiens, UniProt Q12809). The data set can be described thus: Inhibition of human ERG by cell-based electrophysiology assay.
Voltage-gated inwardly rectifying potassium channel KCNH2, sequence (Q12809 whole entry): as the sequence (Q12809 whole entry) above

The term Kd denotes the free concentration of one partner at which half of the binding sites on the other are occupied at equilibrium, for simple one-to-one binding. Higher therefore signals weaker binding. The term inhibition denotes the drop in the measured response relative to a control, in per cent. Low values mean a response near the control, high ones a response far below the control. By GI50 is commonly meant the concentration at which growth is held to half of that of the control. A low value points to greater sensitivity of the cells. As a reminder, the IC50 is the midpoint of a concentration-inhibition curve.

`Cc1cc(CN2CCN(c3c(Br)cnc4nc(-c5ccc(N6CCN(C)CC6)cc5)[nH]c34)CC2)no1`: the Kd in data set [1] stood at 4.9 nM; in data set [4], 1.2 nM. The molecule also showed an inhibition at 10 µM on hERG (KCNH2) of 75%. The results for the metabolised at 0.5 h in data set [2] and in data set [3] were 86% and 36%, respectively.

As to `Cc1cc(CN2CCN(c3c(Br)cnc4[nH]c(-c5cncn5C)nc34)CC2)no1`, the concentration for 50% growth inhibition (GI50) in the data set on SW-620 worked out at 2180 nM. For the same molecule, the dissociation constant Kd in data set [1] amounted to 62 nM; in data set [4], 14 nM. On Aurora kinase A, the IC50 is 15 nM.

With `Cc1cc(CN2CCN(c3c(Cl)cnc4[nH]c(-c5cnn(C)c5)nc34)CC2)no1`, in the data set on SW-620, the concentration for 50% growth inhibition (GI50) is 1800 nM. For the same molecule, the dissociation constant (Kd) turned out to be 66 nM in data set [1] and 12 nM in data set [4]. At Aurora kinase A, this molecule had a half-inhibitory concentration (IC50) of 45 nM.

Consider `Cc1cc(CN2CCN(c3c(Cl)cnc4[nH]c(-c5cccc(N6CCN(C)CC6)c5)nc34)CC2)no1`, for which halving of growth with SW-620 (GI50) required 667 nM. Further, the Kd in data set [1] was found to be 26 nM; in data set [4], 5.4 nM. For the same molecule, the IC50 on Aurora kinase A came out at 26 nM; in data set [5], 9.5 µM. Moreover, the metabolised at 0.5 h in data set [2] was 24%; in data set [3], 40%.

Turning to `Cc1cc(CN2CCN(c3c(Cl)cnc4[nH]c(-c5cn(C)nc5C)nc34)CC2)no1`, the 50% growth inhibitory concentration (GI50) in the data set with SW-620 turned out to be 597 nM. In addition, the Kd in data set [1] worked out at 10 nM; in data set [4] it was 2.4 nM. Also, the IC50 on Aurora kinase A turned out to be 13 nM; in data set [5] it was 6.3 µM. For the same molecule, the metabolised at 0.5 h turned out to be 38% in data set [2] and 48% in data set [3].

`Cc1nn(C)cc1-c1nc2c(N3CCN(Cc4cncnc4)CC3)c(Cl)cnc2[nH]1` returned a GI50 in the data set on SW-620 of 950 nM. In addition, the Kd in data set [1] is 15 nM; in data set [4], 5.9 nM. In addition, on Aurora kinase A, it took 22 nM to reach half-maximal inhibition (IC50). On hERG (KCNH2), this molecule yielded an inhibition at 10 µM of 32%. For the same molecule, the metabolised at 0.5 h in data set [2] was 50%; in data set [3] it was 78%.
